HCV core dimer: inhibitors of HCV core protein dimerization, primary screen, biochemical, TR-FRET, high-throughput; inhibition, % at 5 µM; AID 1899, 2009; TR-FRET GST/Flag-core106 dimerization, 1536-well; 300,000 compounds, 0.33% hits;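 active = inhibition above the mean of all tested compounds plus 3 SD, set per screening campaign, cut at about 45% in these data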
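System: GST-tagged and Flag-tagged HCV core protein residues 1-106 / Input: core106 proteins, GST 13.5 nM and Flag 17 nM / Buffer or medium: KF-containing HEPES buffer, pH 7.45, DTT, CHAPS, BSA / Probe or stimulus: Eu-anti-GST and XL665-anti-Flag labelled anti-tag antibodies / Schedule: 4 h, 22.5 °C incubation / Technique: TR-FRET 671 and 617 nm emission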
ALR H2O2 inh: inhibitors of human ALR sulfhydryl oxidase, primary screen, biochemical, H2O2 detection, HRP-luminol luminescence, single point; 290,000 compounds, 3.8% hits; inhibition, % (concentration not given with the values); purified ALR, DTT oxidation; AID 485317, 2010; FAD-linked sulfhydryl oxidase ALR (Homo sapiens), P55789;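 active = mean replicate inhibition above about 79%, with every replicate also reaching it, limit read from the data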
Target sequence (P55789 whole entry, looked up): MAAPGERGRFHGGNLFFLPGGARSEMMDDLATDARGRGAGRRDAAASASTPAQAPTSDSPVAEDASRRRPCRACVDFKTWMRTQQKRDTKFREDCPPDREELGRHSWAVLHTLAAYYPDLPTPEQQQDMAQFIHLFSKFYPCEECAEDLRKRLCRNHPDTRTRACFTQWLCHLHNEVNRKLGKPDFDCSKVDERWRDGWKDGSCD
AI-2 QS modul: Vibrio harveyi AI-2 quorum sensing modulators, primary screen, JMH597 strain, luminescence/OD600 ratio | Vibrio harveyi JMH597 AI-2 luminescence/OD600 ratio, 9 h; active compounds read low; strain lacks LuxN and CqsS sensors; 0 = neutral-control median | activity change, % at 7.5 µM | 300,000 compounds, 0.4% hits; in the data active = activity change below about -75%, passing the limit was not always enough;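 note: luminescence divided by OD600 gain over 9 h not by final OD600 alone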
HSF1 inhib: HSF1 inhibitors in luciferase reporter cells, primary screen, cell-based, NIH3T3, luminescence | NIH3T3-HGL HSE-luciferase, MG132-induced, luminescence 8 h; active compounds read low | activity change, negative = inhibition, % at 7.5 µM (by protocol) | 300,000 compounds, 0.77% hits;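 active = more than half of replicate wells show activity change below -50%, luminescence cut by over half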;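 note: luciferase reports HSF-1 transcriptional activity via heat shock element; 0% = median of DMSO wells and -100% = zero luminescence signal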
PHOSPHO1 block: PubChem AID 1565. recombinant PHOSPHO1, absorbance phosphatase assay. inhibition, % at 13.3 µM. 290,000 compounds, 1.1% hits. Phosphoethanolamine/phosphocholine phosphatase (Homo sapiens), Q8TCT1; in the data active = inhibition above about 60%
Target sequence (Q8TCT1 whole entry, looked up): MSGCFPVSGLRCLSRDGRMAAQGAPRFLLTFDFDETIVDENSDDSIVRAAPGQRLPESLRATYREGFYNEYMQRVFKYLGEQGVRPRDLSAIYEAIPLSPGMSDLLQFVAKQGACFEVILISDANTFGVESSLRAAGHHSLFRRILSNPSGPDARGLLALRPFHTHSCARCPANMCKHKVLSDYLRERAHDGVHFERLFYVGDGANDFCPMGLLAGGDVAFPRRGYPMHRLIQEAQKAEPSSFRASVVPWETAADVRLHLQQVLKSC
HSF1 activator: HSF-1 activators, primary screen, NIH3T3-HGL cells, MG132 stress, luminescence, single point | NIH3T3-HGL HSF-1 luciferase reporter, 8 h; 100% = twice DMSO control signal | activation, % at 9 µM | 300,000 compounds, 1.7% hits;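 active = mean replicate activation of at least 50% with a set share of replicates each reaching 50%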;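 note: 0% = median of the neutral control wells and 100% = twice that signal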
* = called active by the depositor; . = no result given. Compounds with a hit are over-represented: about 6.8% of the library has one in this group of screens.

SMILES	HCV core dimer	ALR H2O2 inh	AI-2 QS modul	HSF1 inhib	PHOSPHO1 block	HSF1 activator
O=C(COCc1cc(-c2ccc3c(c2)OCO3)on1)N1CCN(c2cccc(C(F)(F)F)c2)CC1	6.1	-6.1	25.3	0.1	38.0	14.0
O=C(C[C@H]1C/C=C\CC[C@@H](Cc2ccc(F)cc2)C(=O)O[C@H](c2ccccc2)CNC1=O)N[C@H](CO)Cc1ccccc1	.	-1.3	.	.	.	.
COc1cc(OC)cc(-c2nnc(SCC(=O)N(C(C)C)C(C)C)o2)c1	-4.1	-3.7	22.6	-4.5	8.9	5.0
CCN1C(=O)/C(=C2/SC(C)=C(C)N2CC)SC1=S	-22.1	97.0*	12.2	-0.6	79.8*	34.4
CCn1c(SCc2cccc(F)c2)nnc1-c1ccncc1	.	4.6	23.4	-5.5	52.2	8.4
O=C(N/N=C/c1ccccc1O)c1ccncc1	7.1	-1.8	5.4	0.1	.	0.8
CCOc1ccccc1CN1CCN(Cc2cn(C)nc2-c2ccccc2)CC1CCO (stereo not given)	-0.3	.	20.2	43.2	60.1*	82.4*
CC1CCN(C2=NC(=O)/C(=C/c3cn(-c4ccccc4)nc3-c3cccc(S(=O)(=O)N(C)C)c3)S2)CC1	26.0	-0.2	17.7	12.5	-11.6	20.8
COc1cc(NC(=O)CN(C)S(=O)(=O)c2ccc3c(c2)CC(C)N3C(C)=O)cc(OC)c1 (stereo not given)	-5.8	-24.3	37.9	-84.5*	31.5	-88.5
Cc1noc(C)c1C(=O)N1CCN(c2ncccn2)CC1	-2.6	-15.5	18.7	-7.8	20.7	4.5
C=CCc1cccc2cc(C(=O)Nc3ccccc3C(=O)O)c(=O)oc12	.	.	.	.	19.9	.
Cc1nnc(NC(=O)C2CCN(C(=O)c3ccco3)CC2)s1	-2.7	-1.4	-2.5	-0.5	39.2	-2.9
O=C(NCCO)C(=O)Nc1cc2c3c(c1)CC(=O)N3CCC2	-15.0	.	5.6	-3.0	12.6	3.5
CCOC(=O)C1=NN(C(=O)COc2ccccc2)C(O)(c2ccc(Br)cc2)C1 (stereo not given)	2.8	15.9	9.3	212.0	41.2	289.7*
CCCCSC1=C(C#N)C(c2ccccc2C)CC(=O)N1 (stereo not given)	1.3	-2.5	12.0	-58.9*	-5.3	-67.1
CCc1cccc(C)c1NC(=O)CCNC(=O)c1cccc(C)c1	-10.2	-0.1	6.5	1.0	19.4	9.6
CC(=O)Nc1ccc(CN2CCN(CCc3ccccc3)C(CCO)C2)cc1 (stereo not given)	0.9	-4.7	18.7	1.6	35.4	-9.5
O=C(CCc1ccccc1)NCC(c1ccco1)N1CCc2ccccc21 (stereo not given)	3.1	98.1*	3.9	-8.3	.	-11.8
COc1cc(OC)c2ccc(=O)oc2c1C(CCN1CCCC(C)C1)c1ccc2c(c1)OCO2 (stereo not given)	3.1	-23.7	17.5	0.8	13.0	-0.8
O=C(O)/C=C/C(=O)Nc1ccc(Cl)cc1C(=O)c1ccccc1	-4.8	32.7	2.8	-2.5	16.0	-2.1
C=C(C)c1sc(-c2ccc(Cl)cc2)nc1C	-12.9	.	13.7	21.8	.	27.5
Cc1ccc(/C=N/n2c(C3CCCCC3)n[nH]c2=S)o1	-1.4	96.7*	16.4	-2.5	29.8	-0.3
COc1ccc(C(=O)N2CCN=C2SCc2cccnc2)c(OC)c1	3.9	99.7*	27.7	1.8	-5.3	-14.6
CC(=O)c1c(C)[nH]c(C(=O)CSc2nc3ccccc3c(=O)n2CCCN2CCOCC2)c1C	-4.4	-3.3	11.1	-4.5	-25.0	-11.4
CCOc1ccc(NC(=O)CSc2nncc(=O)n2N)cc1	-12.1	95.7*	8.9	6.0	32.7	1.8
SMILES	HCV core dimer	ALR H2O2 inh	AI-2 QS modul	HSF1 inhib	PHOSPHO1 block	HSF1 activator
Fc1ccc(-c2csc(NC3=NCCC3)n2)cc1	-1.1	97.4*	.	2.8	21.0	15.4
O=C(NNC(=S)NC(=O)c1ccccc1)c1cccnc1	-5.1	98.3*	36.3	8.3	-95.0	28.1
CSCc1ccc(C(=O)N2CCCC(Nc3ccc4c(c3)OCCO4)C2)o1 (stereo not given)	6.5	98.8*	5.1	-2.0	-12.1	1.3
O=C(CSc1nnc(-c2ccccc2F)o1)Nc1ccc(N2CCOCC2)cc1	.	-5.4	.	.	.	.
O=S(=O)(c1ccc(F)cc1)N1CCC2(CC1)OCCO2	-0.1	-47.7	25.1	-4.1	24.6	-9.8
Cc1ccc(C2/C(=C(\O)c3cnn(-c4ccccc4)c3C)C(=O)C(=O)N2CCN(C)C)o1 (stereo not given)	0.1	-1.0	0.3	25.5	-14.7	65.7*
Cc1sc2nc(CSCC(=O)NC(C)(C)C)[nH]c(=O)c2c1C	2.9	98.8*	12.3	-0.7	20.5	22.0
COc1ccc(CCNC(=O)CSc2nc(O)c(CC(C)C)c(=O)[nH]2)cc1OC	2.9	97.8*	14.9	-12.9	3.9	-10.4
COc1cccc(/C=N/NC(=O)CSc2nnc(C)n2-c2ccccc2)c1O	-2.2	7.5	6.2	-0.5	25.8	-14.4
Cc1ccccc1-n1c(C)nnc1SCC(=O)NCC1CCCO1 (stereo not given)	-3.0	-0.6	-3.2	-6.6	66.8*	-1.1
CCn1c(NC(C)=O)c(-c2ccccc2Cl)c(=O)c2ccccc21	-0.8	-1.2	0.3	-12.0	25.7	-10.8
N=C1C(c2nc(-c3ccc(Cl)cc3)cs2)=C(O)CN1CCCN1CCOCC1	-3.1	98.1*	12.6	10.9	-75.2	13.1
O=C(NCC(c1cccnc1)N1CCN(c2ccccc2)CC1)C1CCCCC1 (stereo not given)	-0.2	88.2*	12.9	3.3	41.3	14.5
Cc1nn(-c2ccccc2)c(C)c1C(=O)NCc1ccccc1F	14.1	-3.7	.	-5.0	20.0	2.5
COc1ccc(NC(=O)COC(=O)C2CCC2)cc1Cl	2.0	-4.6	9.9	-2.9	33.4	-8.4
O=C(CCC(=O)OCC(=O)c1ccc(C(F)(F)F)cc1)OCC(=O)c1ccc(C(F)(F)F)cc1	0.6	-14.1	21.8	-7.5	36.8	-13.9
O=C(Cc1c[nH]c2ccccc12)NCc1cccs1	-0.1	21.8	-14.2	-6.9	-13.5	-8.1
CN1C(=O)CC(C(=O)O)SC1=Nc1cc(Cl)cc(Cl)c1 (stereo not given)	-5.7	3.4	-6.1	0.7	6.2	36.4
COc1ccc(S(=O)(=O)N2Cc3ccccc3CC2C(=O)Nc2ccc(O)cc2)cc1OC (stereo not given)	-0.2	95.3*	5.4	-5.7	-6.0	2.7
CSc1nc(N(C)CCO)c2sc3nc(-c4ccco4)c4c(c3c2n1)CCC4	80.3*	97.8*	14.0	7.3	-76.7	5.3
CNC(=S)N(CCc1c(C)[nH]c2ccccc12)Cc1cccnc1	-12.0	99.9*	-8.5	1.2	.	-5.3

From PubChem BioAssay
